Screening results (PubChem BioAssay)
OX1R antag-1: human HCRTR1 antagonism; O43613; CHO/OX1R cells, Fluo-8 calcium fluorescence, orexin A; inhibition, % at 5 µM; hit rate 0.43% among 330,000;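 active = inhibition above its plate's threshold, mean inhibition of all tested compounds on the plate plus 3 SD, cut at about 37% in these data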
OX1R antag-2: blocks the human orexin 1 receptor | hit rate 1.8% among 330,000 | AID 485270 | inhibition, % at 6.6 µM | OX1R-expressing cells, FRET antagonist read-out; in the data active = inhibition mostly above about 38%, no sharp cut-off; inactive = mostly below about 40%
TAAR1 ag: agonists of human TAAR1. Q96RJ0. activation, % at 3 µM. AID 624467. CHO RD-HGA16 TAAR1, Fluo-8 calcium fluorescence; vehicle wells 0%, saturating PEA agonist 100%. hit rate 0.99% among 360,000;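 active = activation above the mean activation of all test compounds in the run plus 3 SD, cut at about 38% in these data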
Target sequence (Q96RJ0 whole entry, looked up): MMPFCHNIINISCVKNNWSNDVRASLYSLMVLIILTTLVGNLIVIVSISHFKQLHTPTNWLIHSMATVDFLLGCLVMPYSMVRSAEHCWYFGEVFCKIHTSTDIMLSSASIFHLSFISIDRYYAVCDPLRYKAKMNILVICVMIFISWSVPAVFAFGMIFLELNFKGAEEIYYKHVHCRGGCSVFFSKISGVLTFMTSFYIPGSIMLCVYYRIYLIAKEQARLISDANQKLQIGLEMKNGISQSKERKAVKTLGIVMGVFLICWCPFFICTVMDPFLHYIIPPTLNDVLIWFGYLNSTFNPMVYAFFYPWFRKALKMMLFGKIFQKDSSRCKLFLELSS
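System: CHO-derived RD-HGA16 cells with stable Gα16 and human TAAR1 / Times: 17-24 h plating, Fluo-8 75 min 37 °C, 30 min RT / Technique: calcium-sensitive Fluo-8 signal, excitation 470-495, emission 515-575 nm / Measure: % activation relative to PEA EC100 response / Benchmarks: DMSO and PEA EC100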
NTR1 agonist: activates human neurotensin receptor 1; NTR1-U2OS beta-arrestin-GFP spot imaging, agonist mode; activation, % at 20 µM; hit rate 0.17% among 330,000;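 active = activation at or above 40% of the spot to cytoplasm intensity ratio, with at least 20 cells analyzed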
CHO parental Ca: counter-screen: ATP calcium response change in parental CHO cells; parental CHO-K1, ATP-induced calcium, Fluo-8 fluorescence; inhibition, % at 5.6 µM; hit rate 0.63% among 330,000;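 active = inhibition above that plate's mean sample inhibition plus 3 SD, cut at about 26% in these data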
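Test system: parental CHO cells; detection: calcium-sensitive Fluo-8 fluorescence; evaluation: percent inhibition of calcium signal; also added: ATP as calcium-mobilizing challenge; repeats: one well per compound; control set: ATP-challenged DMSO wells low, unchallenged DMSO wells high; compound: single nominal dose of 5.6 µM per compound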
TAAR1 antagonist: antagonists of human TAAR1; hit rate 1.5% among 360,000; inhibition, % at 3 µM; CHO RD-HGA16 TAAR1, Fluo-8 calcium fluorescence, antagonist;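 active = inhibition above a per-plate cutoff, the mean inhibition of test compounds on that plate plus 3 SD, cut at about 49% in these data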
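System: RD-HGA16 CHO cells with stable hTAAR1 and Gα16 | Probe or stimulus: EC80 β-phenethylamine stimulus | Dosing: 3 µM, single point | Times: Dye loading 75 min at 37 °C, then 30 min room temperature | Measured by: Fluo-8 calcium-sensitive fluorescence | Read-out basis: % inhibition of agonist calcium response | Replicates: n of 1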
OX1R Fluo8 conf: confirmation of human orexin 1 receptor antagonists; CHO/OX1R cells, orexin A calcium Fluo-8 fluorescence; hit rate 38% among 1,100; inhibition, % at 5 µM; shares compounds with OX1R antag-1; in the data active = inhibition above about 29%
CHO Ca triplic: counter-screen for OX1R antagonists: effect in parental CHO cells; shares compounds with OX1R antag-1; parental CHO-K1, ATP-induced calcium, Fluo-8 fluorescence; inhibition, % at 5.6 µM; hit rate 9.3% among 1,100; AID 492965;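 active = inhibition above a per-plate limit, the mean inhibition of that plate's test compounds plus 3 SD, cut at about 25% in these data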
OX1R HTRF confirm: confirmation of human orexin 1 receptor antagonists, HTRF format; OX1R-expressing cells, HTRF antagonist assay; hit rate 49% among 1,800; shares compounds with OX1R antag-2; AID 492964; inhibition, % at 6.6 µM; in the data active = inhibition above about 55%;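 note: CHO cells expressing OX1R stimulated with orexin A at about EC80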
CHO-K1 HTRF cnt: counter-screen for OX1R antagonists: effect in parental CHO-K1 cells; hit rate 48% among 1,800; shares compounds with OX1R antag-2; inhibition, % at 6.6 µM; HTRF counterscreen; in the data active = inhibition above about 17%
A number is an active result; – = inactive; · = no result shown; + = active, no number. Shown are actives, neighbours in structure and some others; about 4% of the full set was active somewhere.

SMILES	OX1R antag-1	OX1R antag-2	TAAR1 ag	NTR1 agonist	CHO parental Ca	TAAR1 antagonist	others
O=C(c1cc(Br)ccc1Cl)N1CCC2(CC1)OCCO2	45	–	–	–	–	–	OX1R Fluo8 conf=–;CHO Ca triplic=–
O=C1NCN(c2ccccc2)C12CCN(C(c1ccccc1)c1nnnn1-c1ccc3c(c1)OCCO3)CC2 (stereo not drawn)	·	·	–	·	·	–
CN1C(=O)C(=Cc2ccc(N3CCCCCC3)o2)C(=O)N(C)C1=S	–	–	–	–	–	–
CC[C@]12CC[C@H](O)CC1=CCC1C2CC[C@]2(C)C(=O)CCC12 (stereo partly drawn)	–	–	–	–	–	–
c1ccc(C2CC2)c(OCC2=NCCN2)c1	–	–	–	–	–	–
CC12C=CC(=O)CC1CCC1C2CCC2(C)C(O)C(O)CC12 (stereo not drawn)	·	·	–	·	·	58
O=C1NCN(c2ccccc2)C12CCN(C(c1nnnn1-c1ccc3c(c1)OCCO3)C1CC1)CC2 (stereo not drawn)	·	·	–	·	·	–
O=C(CCc1ccccc1)N1Cc2cc(N3CCOCC3)ccc2-n2nncc2C1	·	·	–	·	·	–
COc1ccc(N=Nc2c(O)[nH]c(=S)[nH]c2=O)cc1	–	+	–	–	–	–	OX1R HTRF confirm=63;CHO-K1 HTRF cnt=100
O=C(NC1CCCCC1)[C@@H]1CC=C[C@@H]2CCN(Cc3ccccc3)C(=O)[C@@H]21	–	75	–	–	–	–	OX1R Fluo8 conf=47;CHO Ca triplic=–;OX1R HTRF confirm=74;CHO-K1 HTRF cnt=–
COc1ccc(-c2cc(=NCCCCCC(=O)O)c3cc(C)ccc3o2)cc1	·	·	–	·	·	–
CCOC(=O)C1=C(N)OC2=C(C(=O)CCC2)[C@]12C(=O)N(CC(N)=O)c1ccccc12	–	–	–	–	–	–
NN=C1C(Cl)=C(Cl)C(Cl)=C1Cl	·	·	–	·	·	–
CC1=C(O)C(=O)C=C2C1=CC=C1C2(C)CCC2(C)C3CC(C)(C(=O)O)CCC3(C)CCC12C (stereo not drawn)	·	·	41	·	·	74
O=c1[nH]c(=S)[nH]c(O)c1N=Nc1ccc(S(=O)(=O)N2CCOCC2)cc1	–	140	–	–	–	–	OX1R HTRF confirm=–;CHO-K1 HTRF cnt=65
C#C[C@]1(O)CCC2C3C(=O)C=C4C(Cl)=CCC[C@]4(C)C3CC[C@@]21C (stereo partly drawn)	·	·	–	·	·	–
CCCCn1nnnc1C(CCc1ccccc1)N1CCC2(CC1)C(=O)NCN2c1ccccc1 (stereo not drawn)	·	·	–	·	·	–
CCOc1ccc(Cl)cc1CNCCc1ccccc1F	–	–	–	–	–	–
O=c1[nH]c(O)c(N=Nc2cccc(S(=O)(=O)N3CCOCC3)c2)c(=O)[nH]1	–	88	–	–	–	–	OX1R HTRF confirm=55;CHO-K1 HTRF cnt=79
N#CC12CC(=O)N1Cc1cnnn1-c1ccccc12 (stereo not drawn)	·	·	–	·	·	–
O=C(C[N+]12CCC(CC1)C(OC(=O)c1ccccc1)C2)c1ccc([N+](=O)[O-])cc1 (stereo not drawn)	–	70	–	–	–	–
O=c1[nH]c(=S)[nH]c(O)c1N=Nc1cccc(S(=O)(=O)N2CCOCC2)c1	–	97	–	–	–	–	OX1R HTRF confirm=60;CHO-K1 HTRF cnt=66
CC(C)(C)c1cc(C=C(C#N)C#N)cc(C(C)(C)C)c1O	–	44	–	–	–	–
COc1ccccc1C(=O)Nc1ccc2c(c1)CC1(C(=O)N(C)C(=O)N(C)C1=O)C1CCCN21 (stereo not drawn)	–	67	–	–	–	–	OX1R Fluo8 conf=43;CHO Ca triplic=–;OX1R HTRF confirm=90;CHO-K1 HTRF cnt=20
O=C1c2ccccc2-n2nnnc2C2c3ccccc3-n3nncc3CN12 (stereo not drawn)	·	·	–	·	·	–
SMILES	OX1R antag-1	OX1R antag-2	TAAR1 ag	NTR1 agonist	CHO parental Ca	TAAR1 antagonist	others
CNC(=O)Oc1cc2c(cc1C(C)(C)C)CCC2	·	·	–	·	·	–
O=c1[nH]c(O)c(N=Nc2ccc(S(=O)(=O)N3CCOCC3)cc2)c(=O)[nH]1	–	–	–	–	–	–
NCCc1ccc(OCc2ccccc2)c(OCc2ccccc2)c1	–	–	55	–	–	–
CN1C(=O)C(=Cc2ccc(N3CCOCC3)o2)C(=O)N(C)C1=O	–	123	–	–	–	–	OX1R HTRF confirm=65;CHO-K1 HTRF cnt=90
COC(=O)C1=C(c2ccccc2OCc2ccccc2)C[C@@H]2CC[C@H]1N2C(=O)NCc1cccc(C(F)(F)F)c1	61	–	–	–	–	–	OX1R Fluo8 conf=–;CHO Ca triplic=–
C[C@]12CCC3C(CC[C@H]4C[C@H](O)CC[C@]34C)C1C[C@H](O)[C@@H]2O (stereo partly drawn)	–	–	–	–	–	60
OCC[n+]1c2ccccc2nc2ccc(N3CCOCC3)cc21	–	113	–	–	–	–	OX1R HTRF confirm=–;CHO-K1 HTRF cnt=76
CC(=O)C1C(N2CC2)CC2C3CCC4=CC(=O)CCC4(C)C3CCC21C (stereo not drawn)	·	·	–	·	·	–
O=c1[nH]c(=S)[nH]c(O)c1N=Nc1ccc2c(c1)OCCO2	–	146	–	–	–	–	OX1R HTRF confirm=62;CHO-K1 HTRF cnt=66
O=C(O)c1ccccc1N=Nc1c(O)[nH]c(=O)[nH]c1=O	–	111	–	–	–	–	OX1R HTRF confirm=–;CHO-K1 HTRF cnt=76
O=c1[nH]c2ccccc2n1C1CCN(C(c2ccccc2)c2nnnn2-c2ccc3c(c2)OCCO3)CC1 (stereo not drawn)	·	·	–	·	·	62
COC(=O)C1=C(c2ccc(-c3ccccc3)c(F)c2)C[C@@H]2CC[C@H]1N2C(=O)NCc1cc(C)oc1C(F)(F)F	–	–	–	–	–	–
CCOC(=O)c1sc(/N=C/c2c(O)n(-c3cccc(C)c3)c(=O)[nH]c2=O)c(C#N)c1C	–	–	–	–	–	–
O=C(C[N+]12CCC(CC1)C(O)C2)c1ccc(Br)cc1 (stereo not drawn)	·	·	–	–	·	–
Cn1c(O)c(/C=C/C=Nc2ccccc2)c(=O)n(C)c1=S	–	–	41	–	–	–	OX1R Fluo8 conf=33;CHO Ca triplic=36
COc1ccccc1NC(=O)COC(=O)c1cn(C)c2ccccc12	47	54	–	–	–	–	OX1R Fluo8 conf=–;CHO Ca triplic=–;OX1R HTRF confirm=–;CHO-K1 HTRF cnt=–
Cc1ccc2c(c1)C1C[N+](C)(CC(=O)c3ccc(Cl)cc3Cl)CCC1N2C(=O)c1ccc(F)cc1 (stereo not drawn)	–	–	–	–	–	–
COc1ccccc1CNCCc1ccc(F)cc1	–	–	41	–	–	–
COc1ccc(-c2cc(=NCC(=O)O)c3ccccc3o2)cc1	–	64	·	–	–	·
